This is a sample that favours compounds with a hit; in the whole collection about 2% have one here.
SR-BI uptake up: enhances SR-BI lipid uptake from DiI-HDL; AID 504775; activation, % at 12.5 µM; 0.096% of 320,000 active; CHO ldlA[mSR-BI] cells, DiI-HDL uptake fluorescence, 3 h; 100 = double the neutral-control signal;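 active = mean replicate activation of at least 60% and every replicate at or above 60%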;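 also: 0% = median plate neutral-control signal and 100% = twice that signal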
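System: CHO ldlA[mSR-BI] cells / Medium: HEPES-buffered (25 mM, pH 7.4) F12 plus 0.5% BSA / Probe or stimulus: labelled HDL, 10 µg/mL / Doses: single compound concentration, delivered by pin transfer / Schedule: 3 h, 37 °C / Measured by: DiI fluorescence, bottom read / Measure: cell-associated DiI fluorescence as measure of HDL uptake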
ARNT TACC3 PPI: disruptors of human ARNT/TACC3 interaction. AlphaScreen His-ARNT PAS-B/GST-TACC3 binding, luminescence; TACC3 fragment carries E629A point mutation. inhibition, % at 9.99 µM. 0.66% of 390,000 active. AID 623870;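 active = mean inhibition of replicates at least 50% and at least half of replicates each reaching 50%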;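 also: 0% = complete ARNT plus TACC3 wells and 100% = ARNT alone without TACC3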
Xi reactivation: activators of X-chromosome reactivation in mouse fibroblasts; XiGFP mouse fibroblasts, % GFP-positive cells imaging, 3 d; cells co-treated with 5-aza-dC sensitizer; scaled so ellipticine positive control = 100%; activation, % at 7.58 µM; 0.055% of 360,000 active; AID 743238;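 active = mean normalized replicate activation at least 10% and every replicate at or above 10%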;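 also: 0% = median of on-plate neutral control wells and 100% = ellipticine 6 µM median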
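System: SV40-immortalized XiGFP fibroblast cells, line 68-5-11 / Incubation: 3-day compound exposure, then 15 min fixation at room temperature / Compound: single concentration per compound, delivered by pin transfer / Buffer or medium: DMEM plus 5-aza-dC sensitizer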
HGIII-sPLA2 inh: Blocks human group III sPLA2 activity | Q9NZ20 | QFRET BODIPY PC-A2 liposome hydrolysis, fluorescence | inhibition, % at 12.2 µM | 0.56% of 370,000 active | AID 743126;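 active = inhibition above mean plus 3 SD of compounds lying within the high and low control bounds, cut at about 19% in these data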;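 also: 0% = median of test compound wells and 100% = no enzyme DMSO wells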
NSD2 inh: inhibitors of human histone methyltransferase NSD2; inhibition, % at 12.5 µM; NSD2 peptide methylation, AlphaScreen, 120 min; 0.54% of 310,000 active; AID 743445; in the data active = inhibition above about 50%
SR-BI HDL uptake: mouse SR-BI HDL lipid transfer inhibition. Q61009. ldlA[mSR-BI] CHO cells, DiI-HDL uptake fluorescence, 3 h. inhibition, % at 12.5 µM. 0.96% of 320,000 active;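 active = mean replicate inhibition of at least 70% and a set share of replicates each scoring 70 or more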;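 also: 0% = median of neutral control wells and 100% = median of positive control wells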
Target sequence (Q61009 whole entry, looked up): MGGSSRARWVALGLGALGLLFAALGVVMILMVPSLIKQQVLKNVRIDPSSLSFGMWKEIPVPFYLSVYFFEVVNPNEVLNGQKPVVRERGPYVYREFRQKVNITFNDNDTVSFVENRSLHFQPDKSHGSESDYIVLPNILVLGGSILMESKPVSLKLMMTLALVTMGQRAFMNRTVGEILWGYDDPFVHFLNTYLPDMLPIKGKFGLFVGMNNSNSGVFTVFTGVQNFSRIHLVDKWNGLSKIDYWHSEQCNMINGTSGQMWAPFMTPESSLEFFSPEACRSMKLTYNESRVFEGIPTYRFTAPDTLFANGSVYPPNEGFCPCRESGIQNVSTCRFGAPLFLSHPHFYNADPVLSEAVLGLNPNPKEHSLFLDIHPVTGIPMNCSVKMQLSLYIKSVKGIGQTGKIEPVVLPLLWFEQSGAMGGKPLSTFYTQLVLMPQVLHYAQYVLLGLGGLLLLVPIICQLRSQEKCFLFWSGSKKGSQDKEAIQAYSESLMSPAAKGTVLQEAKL
hGIII sPLA2 conf: human GIII-sPLA2 inhibition, confirmation; shares compounds with HGIII-sPLA2 inh; recombinant hGIII-sPLA2, BODIPY PC-A2 QFRET fluorescence; inhibition, % at 12.2 µM; 34% of 2,000 active;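 active = mean inhibition across triplicates above the hit cutoff set in the earlier primary screen, cut at about 19% in these data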;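 also: 0% = enzyme with DMSO and 100% = DMSO wells lacking enzyme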
BODIPY interf: 535nm fluorescence interference, HGIII-sPLA2 counter-screen | shares compounds with HGIII-sPLA2 inh | BODIPY FL product fluorescence interference, QFRET | inhibition, % at 12.2 µM | 8.5% of 2,000 active | AID 743282;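 active = average inhibition above the solvent-only control mean plus 3 SD, cut at about 6% in these data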;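 also: 0% = DMSO with substrate plus product and 100% = DMSO with substrate alone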
535nm interf DR: interferes with 535nm fluorescence in dose response counter-screen; shares compounds with HGIII-sPLA2 inh; BODIPY FL product fluorescence interference, cell-free; AID 743455; 240 tested, under 10 active; IC50, µM;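 active = IC50 at or below 10 µM; inactive = IC50 above 10 µM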
* hit, by the source's call; · = no result shown.

SMILES	SR-BI uptake up	ARNT TACC3 PPI	Xi reactivation	HGIII-sPLA2 inh	NSD2 inh	SR-BI HDL uptake	hGIII sPLA2 conf	BODIPY interf	others
CCOc1ccc(S(=O)(=O)N2CCN(Cc3ccc4c(c3)OCO4)CC2)cc1Cl	11	3	0	-16	-2	-11	·	·
C=CCn1c(CSc2nnc(-c3ccccc3)n2C)n[nH]c1=S	40	1	0	-3	0	-40	·	·
Cc1cccc(S(=O)(=O)N[C@@H]2CC[C@H](CCn3cc(-c4ccccn4)nn3)O[C@@H]2CO)c1	·	·	0	·	·	·	·	·
Nc1nc(-c2ccccc2)c(N=Nc2ccc(Cl)cc2)s1	-86	1	1	19*	1	86*	34*	7.1*
Cc1n[nH]c(=S)n1/N=C/c1ccccc1	22	-7	0	22*	21	-22	21*	-6
c1ccc(-c2nc(NCC3CC3)nc3ccsc23)cc1	·	·	0	1	0	·	·	·
C[C@H](CO)N1C[C@H](C)[C@@H](CN(C)C(=O)Nc2ccc(F)cc2)Oc2c(NC(=O)CCCCCC(=O)Nc3ccccc3N)cccc2C1=O	·	·	0	·	·	·	·	·
COc1ccccc1NC(=O)NNC(=O)c1ccc2ccccc2c1O	-13	-2	0	30*	17	13	36*	5	535nm interf DR=>122
CC(C)CCNC(=S)Nc1ccccc1F	9	0	0	20*	-1	-9	9	-1
CCOC(=O)c1c(NC(=O)c2cccs2)sc(C)c1CC	-27	-18	·	4	-4	27	·	·
COC(=O)C1=CN(c2ccc(N3CCOCC3)cc2)C(N)=C(C#N)C1c1cccc(OC)c1OC (configuration not stated)	·	·	0	20*	·	·	-5	-20
CCOC(=O)C(=O)N=Nc1c(O)[nH]c2ccccc12	20	5	·	4	1	-20	·	·
Cc1ccc(-n2nnnc2SCC(=O)Nc2sc(C)c(C)c2C#N)cc1C	-20	-14	·	-4	1	20	·	·
Cc1ccc([N+](=O)[O-])c(-c2n[nH]c(=S)n2-c2cccc(Cl)c2)c1	4	2	0	31*	2	-4	22*	6.6*
N/C(Cc1ccc([N+](=O)[O-])cc1)=N\OC(=O)C(c1ccccc1)c1ccccc1	0	-2	·	-22	1	0	·	·
CC1CCCCN1C(=S)NCCc1ccccc1 (configuration not stated)	-12	-5	·	22*	-8	12	9	-6
COc1cc(OC)c(C(=O)Nc2ccc3ccccc3c2)cc1OC	-26	-3	·	·	·	26	·	·
CCOc1cc(/C=N\NC(=O)c2ccc(NC(=O)C(C)(C)C)cc2)ccc1OC(=O)c1ccc(C)cc1	-54	-2	·	8	7	54	·	·
CC1CCN(C(=O)C2CCC(CNS(=O)(=O)c3cccc4cccnc34)CC2)CC1 (configuration not stated)	-13	11	0	-12	·	13	·	·
COC(=O)C[C@H]1CC[C@H]2[C@@H](COc3ccc(NC(=O)Nc4cccc(Cl)c4)cc3C(=O)N2C)O1	·	11	0	·	·	·	·	·
Cc1ccc(S(=O)(=O)c2ncccc2[N+](=O)[O-])cc1	13	30	1	-1	1	-13	·	·
O=C(NC[C@H]1[C@H](c2ccccc2)[C@@H](CO)N1Cc1ccccn1)C1CC1	·	12	0	·	·	·	·	·
CC(C)Oc1ccc(CSC(=N)N)cc1	-10	-26	·	29*	-1	10	-4	-8
C=CC[n+]1c(-c2ccccc2)csc1NC(C)(C)C	12	26	0	19*	6	-12	21*	-4
CCOC(=O)[C@H]1[C@H]2COc3cc(OC)ccc3[C@@H]2N2C(=O)c3cc(OC)ccc3NC(=O)[C@@]12C	-35	7	0	26*	·	35	13	-14
SMILES	SR-BI uptake up	ARNT TACC3 PPI	Xi reactivation	HGIII-sPLA2 inh	NSD2 inh	SR-BI HDL uptake	hGIII sPLA2 conf	BODIPY interf	others
CNC(=S)NNC(=O)Cc1ccc(O)cc1	-12	36	·	26*	-1	12	6	-3
COc1ccccc1NC(=O)c1ccc(Br)o1	-1	10	·	0	5	1	·	·
CCC1Cc2[nH]c(=S)[nH]c(=O)c2C(c2ccc(Cl)cc2)O1 (configuration not stated)	·	·	1	21*	·	·	0	-2
Cc1cc(C)c2c(c1)/C(=N/Nc1ccc(S(N)(=O)=O)cc1[N+](=O)[O-])CCC2	·	-2	0	20*	0	·	9	7.5*
Fc1ccccc1-c1nc(N2CCCCC2)c2ccccc2n1	5	-26	0	21*	-5	-5	-5	-14
CC(C)(C)c1cc(-c2n[nH]c(=S)n2-c2ccc(Cl)cc2)n[nH]1	-2	1	0	21*	1	2	27*	4
CCc1ccc(N2C(=O)Nc3ccc(Br)cc3C2(O)C(=O)NCCN(C)C)cc1 (configuration not stated)	9	-23	0	20*	0	-9	2	-6
Cc1cccc(/C=N/NC(=O)c2ccc3c(c2)OCCO3)c1O	-111	14	0	30*	·	111*	19*	3
COc1ccc(-n2c(C)cc(C)c(C(C)=O)c2=S)cc1	-27	·	0	20*	-2	27	4	-6
Oc1ccc(/C=C/c2ccccc2F)c2cccnc12	·	·	·	28*	·	·	6	9.6*
COc1cc(OC)c2c(=O)c(OC)c(-c3ccc(OC)c(OC)c3)oc2c1	-45	·	·	·	·	45	·	·
O=C(NNC(=S)Nc1cccc(C(F)(F)F)c1)c1cccc(Cl)c1	-24	26	0	24*	-2	24	33*	6.5*
COc1cc(-c2c(C(=O)c3ccccc3)[nH]c(N)c2C(N)=O)ccc1F	·	·	0	10	·	·	·	·
O=C1N(Cc2cccc(Cl)c2)C[C@@H]2C[C@@H](c3ccccn3)N3CCC[C@@]123	·	3	0	2	-1	·	·	·
CCN(CC)c1ccc(/C=N/N(c2ccccc2)c2ccccc2)c(O)c1	4	18	0	4	1	-4	·	·
CCOc1ccc(CSC(=N)N)cc1[N+](=O)[O-]	36	-13	·	22*	11	-36	2	0
